Hit rate of the full screen: of about 300,000 compounds, about 1,000 (0.33%) were called active. The full list was thinned out, with actives kept by preference. Values without a mark were called inactive.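 How the source made its calls: active means inhibition above the mean of all tested compounds plus 3 SD, set per screening campaign (cut at about 45% in these data); inactive means the rest.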
What follows are compounds tested on HCV core protein (residues 1-106) dimerization (assay: blockers of core106 self-association – biochemical, TR-FRET, high-throughput, primary screen (AID 1899)). Settings: TR-FRET GST/Flag-core106 dimerization, 1536-well; at 5 µM; active compounds read high.
Outline: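 Assay system: Tagged HCV core106 pair (GST and Flag) | Buffer or medium: KF-containing HEPES buffer, pH 7.45, DTT, CHAPS, BSA | Also added: Eu donor and XL665 acceptor anti-tag antibodies | Dosing: One concentration, 5 µM, in 0.5% DMSO | Timing: 4 h at 22.5 °C | Technique: TR-FRET 671 and 617 nm emission | Repeats: Singlicate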

| SMILES | inhibition |
| --- | --- |
| CN1C2C=C(N(C(=O)c3ccc(Cl)cc3)c3ccccc3)CC1CC2 (stereo not given) | -2.38% |
| Cc1cccc(N2C(=O)NC(=O)/C(=C\c3cnn(-c4ccccc4)c3)C2=O)c1 | 46.9% (active) |
| COc1cccc(N2C(=O)NC(=O)/C(=C\c3cn(C)c4ccccc34)C2=O)c1 | -2.56% |
| CSC1=NP(=S)(SC)N(C)c2nc3n(c21)CCC3 (stereo not given) | 8.93% |
| O=C1NC(=O)N(c2ccccc2)C(=O)/C1=C/c1ccc([N+](=O)[O-])s1 | -5.13% |

— PubChem BioAssay AID1899 (The Scripps Research Institute Molecular Screening Center, 2009)
